Data from ChEMBL document CHEMBL1138252, “Synthesis, in vitro inhibitory activity towards COX-2 and haemolytic activity of derivatives of esculentoside A” (Bioorg Med Chem Lett, 2007).

What was measured:
[1] = Toxicity against new Zealand rabbit blood assessed as hemolysis after 60 mins; format: tissue-based, Oryctolagus cuniculus; conditions: read-out: HD50
Summary of the method: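 Erythrocytes washed three times in PBS (pH 7.4) and diluted to a 10% suspension. Compounds were dissolved in DMSO, then diluted with PBS to 2.5–250 µg/mL. Suspension was added, and samples were stirred and incubated 60 min at 37 °C with periodic stirring. After centrifugation at 3000 rpm for 5 min, supernatant A540 was read. Haemolysis % was calculated relative to distilled water (100%).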

[2] = target: T1, Prostaglandin G/H synthase 2 (Homo sapiens) (UniProt P35354); conditions: Spodoptera frugiperda; Sf9; at 10 µM;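 also: recombinant human COX2 made in Sf9 insect cells, read-out is reactive oxygen species formed on arachidonic acid stimulation, measured after 30 min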
T1 sequence (whole entry): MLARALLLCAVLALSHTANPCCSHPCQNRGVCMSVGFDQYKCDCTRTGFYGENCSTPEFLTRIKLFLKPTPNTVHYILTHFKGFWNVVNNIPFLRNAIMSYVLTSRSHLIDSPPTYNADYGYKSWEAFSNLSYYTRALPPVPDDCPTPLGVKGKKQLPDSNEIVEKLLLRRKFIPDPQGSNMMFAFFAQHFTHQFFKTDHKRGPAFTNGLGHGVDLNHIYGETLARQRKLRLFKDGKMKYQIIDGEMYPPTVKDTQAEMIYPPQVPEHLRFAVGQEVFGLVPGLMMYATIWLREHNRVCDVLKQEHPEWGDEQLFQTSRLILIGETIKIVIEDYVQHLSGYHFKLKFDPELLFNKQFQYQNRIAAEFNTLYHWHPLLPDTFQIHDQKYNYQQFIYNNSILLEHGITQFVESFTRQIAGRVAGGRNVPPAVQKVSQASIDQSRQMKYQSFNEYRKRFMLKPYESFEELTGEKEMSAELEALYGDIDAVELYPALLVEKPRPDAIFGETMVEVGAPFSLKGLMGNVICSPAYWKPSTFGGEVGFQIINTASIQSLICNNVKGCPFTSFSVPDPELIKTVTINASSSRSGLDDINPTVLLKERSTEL

Row | SMILES | inhibition [2] [%] | HC50 at 1 h [1] [µM]
1 | COC(=O)[C@@H](Cc1c[nH]c2ccccc12)NC(=O)[C@]12CC[C@](C)(C(=O)OC)C[C@H]1C1=CC[C@@H]3[C@@]4(C)C[C@H](O)[C@H](O[C@@H]5OC[C@@H](O[C@@H]6O[C@H](CO)[C@@H](O)[C@H](O)[C@H]6O)[C@H](O)[C@H]5O)[C@@](C)(CO)[C@@H]4CC[C@@]3(C)[C@]1(C)CC2 | 47.7 | > 243
2 | COC(=O)[C@H](NC(=O)[C@]12CC[C@](C)(C(=O)OC)C[C@H]1C1=CC[C@@H]3[C@@]4(C)C[C@H](O)[C@H](O[C@@H]5OC[C@@H](O[C@@H]6O[C@H](CO)[C@@H](O)[C@H](O)[C@H]6O)[C@H](O)[C@H]5O)[C@@](C)(CO)[C@@H]4CC[C@@]3(C)[C@]1(C)CC2)C(C)C |  | > 266
3 | COC(=O)[C@@]1(C)CC[C@]2(C(=O)NCCO)CC[C@]3(C)C(=CC[C@@H]4[C@@]5(C)C[C@H](O)[C@H](O[C@@H]6OC[C@@H](O[C@@H]7O[C@H](CO)[C@@H](O)[C@H](O)[C@H]7O)[C@H](O)[C@H]6O)[C@@](C)(CO)[C@@H]5CC[C@]43C)[C@@H]2C1 |  | > 287
4 | COC(=O)[C@@H](CCSC)NC(=O)[C@]12CC[C@](C)(C(=O)OC)C[C@H]1C1=CC[C@@H]3[C@@]4(C)C[C@H](O)[C@H](O[C@@H]5OC[C@@H](O[C@@H]6O[C@H](CO)[C@@H](O)[C@H](O)[C@H]6O)[C@H](O)[C@H]5O)[C@@](C)(CO)[C@@H]4CC[C@@]3(C)[C@]1(C)CC2 |  | 203
5 | COC(=O)[C@@]1(C)CC[C@]2(C(=O)NCCCc3ccccc3)CC[C@]3(C)C(=CC[C@@H]4[C@@]5(C)C[C@H](O)[C@H](O[C@@H]6OC[C@@H](O[C@@H]7O[C@H](CO)[C@@H](O)[C@H](O)[C@H]7O)[C@H](O)[C@H]6O)[C@@](C)(CO)[C@@H]5CC[C@]43C)[C@@H]2C1 |  | < 2.6
6 | COC(=O)[C@@H](C)NC(=O)[C@]12CC[C@](C)(C(=O)OC)C[C@H]1C1=CC[C@@H]3[C@@]4(C)C[C@H](O)[C@H](O[C@@H]5OC[C@@H](O[C@@H]6O[C@H](CO)[C@@H](O)[C@H](O)[C@H]6O)[C@H](O)[C@H]5O)[C@@](C)(CO)[C@@H]4CC[C@@]3(C)[C@]1(C)CC2 |  | > 274
7 | CCCNC(=O)[C@]12CC[C@](C)(C(=O)OC)C[C@H]1C1=CC[C@@H]3[C@@]4(C)C[C@H](O)[C@H](O[C@@H]5OC[C@@H](O[C@@H]6O[C@H](CO)[C@@H](O)[C@H](O)[C@H]6O)[C@H](O)[C@H]5O)[C@@](C)(CO)[C@@H]4CC[C@@]3(C)[C@]1(C)CC2 |  | 191
8 | COC(=O)[C@@]1(C)CC[C@]2(C(=O)N3CCNCC3)CC[C@]3(C)C(=CC[C@@H]4[C@@]5(C)C[C@H](O)[C@H](O[C@@H]6OC[C@@H](O[C@@H]7O[C@H](CO)[C@@H](O)[C@H](O)[C@H]7O)[C@H](O)[C@H]6O)[C@@](C)(CO)[C@@H]5CC[C@]43C)[C@@H]2C1 | 4.6 | 
9 | COC(=O)[C@@H](Cc1ccccc1)NC(=O)[C@]12CC[C@](C)(C(=O)OC)C[C@H]1C1=CC[C@@H]3[C@@]4(C)C[C@H](O)[C@H](O[C@@H]5OC[C@@H](O[C@@H]6O[C@H](CO)[C@@H](O)[C@H](O)[C@H]6O)[C@H](O)[C@H]5O)[C@@](C)(CO)[C@@H]4CC[C@@]3(C)[C@]1(C)CC2 |  | 204
10 | COC(=O)[C@@]1(C)CC[C@]2(C(=O)On3nnc4ccccc43)CC[C@]3(C)C(=CC[C@@H]4[C@@]5(C)C[C@H](O)[C@H](O[C@@H]6OC[C@@H](O[C@@H]7O[C@H](CO)[C@@H](O)[C@H](O)[C@H]7O)[C@H](O)[C@H]6O)[C@@](C)(CO)[C@@H]5CC[C@]43C)[C@@H]2C1 |  | 55.2
11 | CNC(=O)[C@]12CC[C@](C)(C(=O)OC)C[C@H]1C1=CC[C@@H]3[C@@]4(C)C[C@H](O)[C@H](O[C@@H]5OC[C@@H](O[C@@H]6O[C@H](CO)[C@@H](O)[C@H](O)[C@H]6O)[C@H](O)[C@H]5O)[C@@](C)(CO)[C@@H]4CC[C@@]3(C)[C@]1(C)CC2 |  | 276
12 | CCCCNC(=O)[C@]12CC[C@](C)(C(=O)OC)C[C@H]1C1=CC[C@@H]3[C@@]4(C)C[C@H](O)[C@H](O[C@@H]5OC[C@@H](O[C@@H]6O[C@H](CO)[C@@H](O)[C@H](O)[C@H]6O)[C@H](O)[C@H]5O)[C@@](C)(CO)[C@@H]4CC[C@@]3(C)[C@]1(C)CC2 |  | 15.8
13 | COC(=O)[C@@]1(C)CC[C@]2(C(=O)N(C(=O)NC3CCCCC3)C3CCCCC3)CC[C@]3(C)C(=CC[C@@H]4[C@@]5(C)C[C@H](O)[C@H](O[C@@H]6OC[C@@H](O[C@@H]7O[C@H](CO)[C@@H](O)[C@H](O)[C@H]7O)[C@H](O)[C@H]6O)[C@@](C)(CO)[C@@H]5CC[C@]43C)[C@@H]2C1 | 75 | < 2.4

Second part, led by results:

Row | inhibition [2] [%] | SMILES | HC50 at 1 h [1] [µM]
14 | 19.4 | COC(=O)[C@@]1(C)CC[C@]2(C(=O)NCc3ccc(OC)c(OC)c3)CC[C@]3(C)C(=CC[C@@H]4[C@@]5(C)C[C@H](O)[C@H](O[C@@H]6OC[C@@H](O[C@@H]7O[C@H](CO)[C@@H](O)[C@H](O)[C@H]7O)[C@H](O)[C@H]6O)[C@@](C)(CO)[C@@H]5CC[C@]43C)[C@@H]2C1 | 215
15 | 82.9 | COC(=O)[C@@]1(C)CC[C@]2(C(=O)NCc3ccccc3Cl)CC[C@]3(C)C(=CC[C@@H]4[C@@]5(C)C[C@H](O)[C@H](O[C@@H]6OC[C@@H](O[C@@H]7O[C@H](CO)[C@@H](O)[C@H](O)[C@H]7O)[C@H](O)[C@H]6O)[C@@](C)(CO)[C@@H]5CC[C@]43C)[C@@H]2C1 | 42.8
16 | 56.8 | COC(=O)[C@@]1(C)CC[C@]2(C(=O)NCc3ccc(OC)cc3)CC[C@]3(C)C(=CC[C@@H]4[C@@]5(C)C[C@H](O)[C@H](O[C@@H]6OC[C@@H](O[C@@H]7O[C@H](CO)[C@@H](O)[C@H](O)[C@H]7O)[C@H](O)[C@H]6O)[C@@](C)(CO)[C@@H]5CC[C@]43C)[C@@H]2C1 | 12.7
17 | 126 | COC(=O)[C@@]1(C)CC[C@]2(C(=O)NCc3ccc(Cl)cc3)CC[C@]3(C)C(=CC[C@@H]4[C@@]5(C)C[C@H](O)[C@H](O[C@@H]6OC[C@@H](O[C@@H]7O[C@H](CO)[C@@H](O)[C@H](O)[C@H]7O)[C@H](O)[C@H]6O)[C@@](C)(CO)[C@@H]5CC[C@]43C)[C@@H]2C1 | < 2.6
18 | 21.7 | COC(=O)[C@@]1(C)CC[C@]2(C(=O)O)CC[C@]3(C)C(=CC[C@@H]4[C@@]5(C)C[C@H](O)[C@H](O[C@@H]6OC[C@@H](O[C@@H]7O[C@H](CO)[C@@H](O)[C@H](O)[C@H]7O)[C@H](O)[C@H]6O)[C@@](C)(CO)[C@@H]5CC[C@]43C)[C@@H]2C1 | 186
19 | 94.7 | COC(=O)[C@@]1(C)CC[C@]2(C(=O)NCCc3ccccc3)CC[C@]3(C)C(=CC[C@@H]4[C@@]5(C)C[C@H](O)[C@H](O[C@@H]6OC[C@@H](O[C@@H]7O[C@H](CO)[C@@H](O)[C@H](O)[C@H]7O)[C@H](O)[C@H]6O)[C@@](C)(CO)[C@@H]5CC[C@]43C)[C@@H]2C1 | 21.3
20 | 26.9 | COC(=O)[C@@]1(C)CC[C@]2(C(=O)NCc3ccccc3)CC[C@]3(C)C(=CC[C@@H]4[C@@]5(C)C[C@H](O)[C@H](O[C@@H]6OC[C@@H](O[C@@H]7O[C@H](CO)[C@@H](O)[C@H](O)[C@H]7O)[C@H](O)[C@H]6O)[C@@](C)(CO)[C@@H]5CC[C@]43C)[C@@H]2C1 | 136
21 | 58.1 | COC(=O)[C@@]1(C)CC[C@]2(C(=O)NCc3ccc(F)cc3)CC[C@]3(C)C(=CC[C@@H]4[C@@]5(C)C[C@H](O)[C@H](O[C@@H]6OC[C@@H](O[C@@H]7O[C@H](CO)[C@@H](O)[C@H](O)[C@H]7O)[C@H](O)[C@H]6O)[C@@](C)(CO)[C@@H]5CC[C@]43C)[C@@H]2C1 | 94.5
